Assay results reported in publication PMC9918595 (Molecular imaging and biology, 2022).
Values joined by “and” are separate entries in the source; they are usually repeats but may differ in a detail not shown here. Identical values can stand only once. “Also recorded” adds a separate entry of the source. Like-named read-outs stand apart in the source and are kept apart here.

Legend:
human TRPC5 [1] = settings: calcium flux assay; cited from earlier work
[2] = in vivo studies; cited from earlier work
[3] = system: wide range of molecular targets including ion channels (TRPV, TRPM), receptors (dopamine D1 and D2, NMDA, TNF-α) and enzymes (acetylcholinesterase, tyrosine …); settings: patch clamp assay; cited from earlier work
human TRPC5 [4] = settings: whole-cell manual patched clamp assay; cited from earlier work
TRPC5 [5] = biological target: T1, TRPC5 (Rattus norvegicus, UniProt Q8VD38); assay: In vitro autoradiography study of the rat brain; assay type: binding, Sprague Dawley rats
T1 sequence (Q8VD38 1-974): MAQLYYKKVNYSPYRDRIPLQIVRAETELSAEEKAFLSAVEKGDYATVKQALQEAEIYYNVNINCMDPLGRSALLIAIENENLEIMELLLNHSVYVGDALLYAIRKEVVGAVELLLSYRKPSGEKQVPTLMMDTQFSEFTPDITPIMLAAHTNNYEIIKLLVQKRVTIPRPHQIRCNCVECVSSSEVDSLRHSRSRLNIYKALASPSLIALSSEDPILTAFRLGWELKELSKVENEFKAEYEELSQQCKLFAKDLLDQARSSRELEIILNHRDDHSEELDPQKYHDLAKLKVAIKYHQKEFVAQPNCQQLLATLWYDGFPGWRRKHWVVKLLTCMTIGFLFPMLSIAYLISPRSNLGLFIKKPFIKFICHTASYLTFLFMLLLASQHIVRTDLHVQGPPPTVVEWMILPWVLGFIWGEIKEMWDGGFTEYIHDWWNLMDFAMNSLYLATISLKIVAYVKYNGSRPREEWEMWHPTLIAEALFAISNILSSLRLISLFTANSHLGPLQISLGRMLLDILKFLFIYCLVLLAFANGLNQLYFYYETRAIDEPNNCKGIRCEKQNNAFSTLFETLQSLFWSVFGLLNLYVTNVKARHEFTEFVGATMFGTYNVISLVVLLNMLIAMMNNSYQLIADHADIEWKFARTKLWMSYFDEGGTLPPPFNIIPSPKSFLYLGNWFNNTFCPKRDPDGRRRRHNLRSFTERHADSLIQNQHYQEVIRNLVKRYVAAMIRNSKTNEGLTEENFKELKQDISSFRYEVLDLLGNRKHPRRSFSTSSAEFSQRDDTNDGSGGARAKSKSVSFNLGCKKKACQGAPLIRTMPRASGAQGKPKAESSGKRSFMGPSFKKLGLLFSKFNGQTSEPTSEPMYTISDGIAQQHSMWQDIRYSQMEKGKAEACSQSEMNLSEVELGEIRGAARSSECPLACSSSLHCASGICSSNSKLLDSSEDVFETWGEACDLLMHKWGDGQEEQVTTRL

[6] = LogD7.4 measurement, shake flask method; assay type: physicochemical; settings: n-octanol / PBS pH 7.4, n = 3
TRPC5 [7] = assay: MicroPET brain study of the nonhuman primate; assay type: in vivo, cynomolgus macaques
In short: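 Adult male cynomolgus macaques (9–10 kg), two tracer scans in each of two animals; fasted 12 h, ketamine (10–20 mg kg−1) plus glycopyrrolate ([…]) i.m., intubated, 0.8–2.0% isoflurane/oxygen. Venous catheter; 10 min positioning and 45 min attenuation transmission scans. IV bolus ~0.35 GBq (injected mass ~4.2 μg); 0–120 min dynamic scan (3×1, 4×2, 3×3, 20×5 min frames).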

[8] = Solubility of the radiotracer in dose formulation; assay type: physicochemical
[9] = Ex vivo biodistribution study; assay type: in vivo, Sprague Dawley rats; settings: for Tracer uptake, Blood / Tracer uptake, Brain / Tracer uptake, Fat / Tracer uptake, Heart / Tracer uptake, Kidney / Tracer uptake, Lung / Tracer uptake, Muscle / Tracer uptake, Pancreas / Tracer uptake, Small intestine / Tracer uptake, Spleen / Tracer uptake, Thymus / Tracer uptake, Liver: iv, n = 4
TRPC5 [10] = assay type: in vivo, 129S1/SvImJ mice; settings: 129S1/SvImJ TRPC5 knockout mice
TRPC5 [11] = biological target: T2, TRPC5 (Mus musculus, UniProt Q9QX29); assay type: in vivo, 129S1/SvImJ mice; settings: 129S1/SvImJ wild-type mice
T2 sequence (Q9QX29 1-975): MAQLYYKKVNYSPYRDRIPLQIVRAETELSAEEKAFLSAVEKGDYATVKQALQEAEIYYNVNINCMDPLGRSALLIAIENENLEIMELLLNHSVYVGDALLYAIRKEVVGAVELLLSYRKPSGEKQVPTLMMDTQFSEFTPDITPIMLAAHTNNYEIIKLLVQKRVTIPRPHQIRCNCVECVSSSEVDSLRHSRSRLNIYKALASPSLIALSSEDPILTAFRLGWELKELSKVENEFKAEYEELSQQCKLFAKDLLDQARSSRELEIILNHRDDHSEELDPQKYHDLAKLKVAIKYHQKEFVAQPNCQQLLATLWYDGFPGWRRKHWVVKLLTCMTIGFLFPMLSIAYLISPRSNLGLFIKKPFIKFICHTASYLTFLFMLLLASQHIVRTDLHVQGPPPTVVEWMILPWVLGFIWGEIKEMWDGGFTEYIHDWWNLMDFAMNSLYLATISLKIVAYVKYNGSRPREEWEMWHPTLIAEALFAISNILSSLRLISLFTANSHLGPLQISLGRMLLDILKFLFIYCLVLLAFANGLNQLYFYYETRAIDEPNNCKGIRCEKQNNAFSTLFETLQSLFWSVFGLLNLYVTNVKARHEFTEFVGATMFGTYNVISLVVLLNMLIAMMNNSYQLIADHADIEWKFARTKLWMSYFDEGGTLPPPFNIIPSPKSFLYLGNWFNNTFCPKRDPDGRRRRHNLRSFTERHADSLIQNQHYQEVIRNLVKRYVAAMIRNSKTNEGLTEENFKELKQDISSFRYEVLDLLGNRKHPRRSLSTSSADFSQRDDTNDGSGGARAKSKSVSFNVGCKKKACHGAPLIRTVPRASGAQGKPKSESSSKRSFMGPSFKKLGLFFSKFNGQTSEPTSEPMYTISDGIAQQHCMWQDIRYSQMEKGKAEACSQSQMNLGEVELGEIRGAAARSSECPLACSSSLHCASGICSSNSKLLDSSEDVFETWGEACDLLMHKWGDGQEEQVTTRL

Cn1c(=O)n(CCCO)c(=O)c2c1nc(Oc1cccc(Cl)c1)n2Cc1ccc(Cl)cc1 [HC070]
IC50 (human TRPC5 [1]): 9.3 nM | anxiolytic and antidepressant function [2]: carries anxiolytic and antidepressant function | oral bioavailability [2]: orally bioavailable | selectivity over a wide range of molecular targets [3]: at least 400 fold | IC50 (human TRPC5 [4]): 0.52 nM

Cn1c(=O)n(CCCO)c(=O)c2c1nc(Oc1cccc(OC(F)(F)F)c1)n2Cc1ccc(Cl)cc1 [HC608]
blocking of [^11C]HC070 binding in rat brain sections (TRPC5 [5]; cold blocker at 1 μM): significantly reduced binding; also recorded: able to reduce the radioactivity signal in the tissue slides very well; also recorded: significantly blocked

[11CH3]n1c(=O)n(CCCO)c(=O)c2c1nc(Oc1cccc(Cl)c1)n2Cc1ccc(Cl)cc1 [[^11C]HC070]
logD7.4 [6]: 1.08 ± 0.04 | regional accumulation in rat brain sections (TRPC5 [5]; 1.11 MBq/slide, room temperature, 30 min): highest accumulation in the TRPC5-enriched colliculus, striatum, cortex, and thalamus regions | binding specificity in rat brain sections (TRPC5 [5]; autoradiography with HC608 block): specifically binds TRPC5 sites in rat brain sections | regional brain uptake, prefrontal cortex (SUV) (TRPC5 [7]; macaque, highest regional radioactivity): 2.88 | fold higher brain uptake compared with [^11C]HC608 (TRPC5 [7]; macaque, initial time (5 min), average): 2.4 fold | time of maximum brain uptake post-injection (TRPC5 [7]; male cynomolgus macaque): 3 to 5 min | maximum total brain uptake (SUV) (TRPC5 [7]; male cynomolgus macaque, iv, 0-120 min dynamic PET): ~ 2.2 and 2.2 | solubility ([8]; dose formulation, ethanol/saline): good solubility; also recorded: improved solubility in ethanol/saline medium | residue retaining inside surface of a glass vial or a syringe ([8]; dose solution without Kolliphor HS15): little percentage of retaining was detected | brain uptake ratio from 5 min to 60 min ([9]; SD rats, 5 min/60 min): 4.5 | Tracer uptake, Blood ([9]; SD rats, 5 min post injection): 0.13±0.02 %I.D./gram | Tracer uptake, Brain ([9]; SD rats, 5 min post injection): 0.47±0.10 %I.D./gram | Tracer uptake, Fat ([9]; SD rats, 5 min post injection): 0.07±0.02 %I.D./gram | Tracer uptake, Heart ([9]; SD rats, 5 min post injection): 0.94±0.12 %I.D./gram | Tracer uptake, Kidney ([9]; SD rats, 5 min post injection): 1.28±0.28 %I.D./gram | Tracer uptake, Lung ([9]; SD rats, 5 min post injection): 0.72±0.07 %I.D./gram | Tracer uptake, Muscle ([9]; SD rats, 5 min post injection): 0.12±0.01 %I.D./gram | Tracer uptake, Pancreas ([9]; SD rats, 5 min post injection): 1.33±0.30 %I.D./gram | Tracer uptake, Small intestine ([9]; SD rats, 5 min post injection): 1.16±0.11 %I.D./gram | Tracer uptake, Spleen ([9]; SD rats, 5 min post injection): 0.73±0.17 %I.D./gram | Tracer uptake, Thymus ([9]; SD rats, 5 min post injection): 0.47±0.08 %I.D./gram | Tracer uptake, Blood ([9]; SD rats, 30 min post injection): 0.12±0.02 %I.D./gram | Tracer uptake, Brain ([9]; SD rats, 30 min post injection): 0.18±0.01 %I.D./gram | Tracer uptake, Fat ([9]; SD rats, 30 min post injection): 0.31±0.09 %I.D./gram | Tracer uptake, Heart ([9]; SD rats, 30 min post injection): 0.33±0.03 %I.D./gram | Tracer uptake, Kidney ([9]; SD rats, 30 min post injection): 0.46±0.03 %I.D./gram | Tracer uptake, Liver ([9]; SD rats, 30 min post injection): 1.70±0.18 %I.D./gram | Tracer uptake, Lung ([9]; SD rats, 30 min post injection): 0.41±0.07 %I.D./gram | Tracer uptake, Muscle ([9]; SD rats, 30 min post injection): 0.17±0.02 %I.D./gram | Tracer uptake, Pancreas ([9]; SD rats, 30 min post injection): 0.47±0.01 %I.D./gram | Tracer uptake, Small intestine ([9]; SD rats, 30 min post injection): 3.01±0.23 %I.D./gram | Tracer uptake, Spleen ([9]; SD rats, 30 min post injection): 0.20±0.02 %I.D./gram | Tracer uptake, Thymus ([9]; SD rats, 30 min post injection): 0.24±0.02 %I.D./gram | Tracer uptake, Blood ([9]; SD rats, 60 min post injection): 0.12±0.01 %I.D./gram | Tracer uptake, Brain ([9]; SD rats, 60 min post injection): 0.09±0.02 %I.D./gram | Tracer uptake, Fat ([9]; SD rats, 60 min post injection): 0.35±0.12 %I.D./gram | Tracer uptake, Heart ([9]; SD rats, 60 min post injection): 0.20±0.03 %I.D./gram | Tracer uptake, Kidney ([9]; SD rats, 60 min post injection): 0.33±0.05 %I.D./gram | Tracer uptake, Liver ([9]; SD rats, 60 min post injection): 1.88±0.13 %I.D./gram | Tracer uptake, Lung ([9]; SD rats, 60 min post injection): 0.23±0.07 %I.D./gram | Tracer uptake, Muscle ([9]; SD rats, 60 min post injection): 0.13±0.02 %I.D./gram | Tracer uptake, Pancreas ([9]; SD rats, 60 min post injection): 0.33±0.06 %I.D./gram | Tracer uptake, Small intestine ([9]; SD rats, 60 min post injection): 3.01±1.71 %I.D./gram | Tracer uptake, Spleen ([9]; SD rats, 60 min post injection): 0.13±0.01 %I.D./gram | Tracer uptake, Thymus ([9]; SD rats, 60 min post injection): 0.13±0.03 %I.D./gram | clearance from plasma ([9]; rats, ex vivo distribution): cleared from plasma primarily through hepatobiliary metabolism | time of peak brain uptake (TRPC5 [10]): ≤ 2 min | time of peak brain uptake (TRPC5 [11]): ~ 1.0 min | peak brain uptake (SUV) (TRPC5 [11]; iv, 0-60 min dynamic PET, n = 3): 1.13 and ~ 1.13 and 1.13 ± 0.08
